# Laboratory results from ChEMBL document CHEMBL1150129, “Daucane phytoestrogens: a structure-activity study” (J Nat Prod, 2002).
# Active and inactive are the calls of the source. The rule behind the calls is not given here.
# Target: Estrogen receptor beta (Homo sapiens) (UniProt Q92731)
# Assay: Displacement of [2,4,6,7-3H]estradiol from human recombinant ERbeta receptor
# How it was run: (§1)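 Recombinant human ERα or ERβ (1.5 nM) with 15 nM [3H]-17β-estradiol and diluted compounds in pH 7.5 Tris buffer with 10% glycerol, 2 mM DTT, 1 mg/mL BSA; overnight at 4 °C. Bound ligand captured on hydroxylapatite, washed thrice (ERα: Tris/KCl/EDTA/EGTA; ERβ: Tris only), ethanol-extracted, radioactivity counted.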
# Sequence of Estrogen receptor beta (Homo sapiens) (Q92731 whole entry): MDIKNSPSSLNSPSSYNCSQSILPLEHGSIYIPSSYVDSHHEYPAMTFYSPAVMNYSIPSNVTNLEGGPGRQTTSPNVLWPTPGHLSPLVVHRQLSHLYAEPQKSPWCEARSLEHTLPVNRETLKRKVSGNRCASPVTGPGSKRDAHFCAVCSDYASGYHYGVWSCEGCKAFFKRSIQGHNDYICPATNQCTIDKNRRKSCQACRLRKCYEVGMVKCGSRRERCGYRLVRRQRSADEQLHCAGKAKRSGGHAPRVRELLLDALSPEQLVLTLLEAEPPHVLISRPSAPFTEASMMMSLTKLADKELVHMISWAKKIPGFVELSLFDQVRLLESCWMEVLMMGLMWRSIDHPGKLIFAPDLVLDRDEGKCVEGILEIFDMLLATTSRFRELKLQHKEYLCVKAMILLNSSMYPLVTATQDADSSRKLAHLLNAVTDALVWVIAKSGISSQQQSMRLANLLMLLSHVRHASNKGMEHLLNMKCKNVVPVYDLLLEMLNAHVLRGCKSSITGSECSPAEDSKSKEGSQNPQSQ
row,SMILES,Activity
1,CC(=O)Oc1ccc(C(=O)O[C@H]2CC(C)=CC[C@@]3(C)CC[C@@](O)(C(C)C)[C@H]23)cc1,< 1%

# Target: T1, Estrogen receptor (Homo sapiens) (UniProt P03372)
# T1 sequence (whole entry): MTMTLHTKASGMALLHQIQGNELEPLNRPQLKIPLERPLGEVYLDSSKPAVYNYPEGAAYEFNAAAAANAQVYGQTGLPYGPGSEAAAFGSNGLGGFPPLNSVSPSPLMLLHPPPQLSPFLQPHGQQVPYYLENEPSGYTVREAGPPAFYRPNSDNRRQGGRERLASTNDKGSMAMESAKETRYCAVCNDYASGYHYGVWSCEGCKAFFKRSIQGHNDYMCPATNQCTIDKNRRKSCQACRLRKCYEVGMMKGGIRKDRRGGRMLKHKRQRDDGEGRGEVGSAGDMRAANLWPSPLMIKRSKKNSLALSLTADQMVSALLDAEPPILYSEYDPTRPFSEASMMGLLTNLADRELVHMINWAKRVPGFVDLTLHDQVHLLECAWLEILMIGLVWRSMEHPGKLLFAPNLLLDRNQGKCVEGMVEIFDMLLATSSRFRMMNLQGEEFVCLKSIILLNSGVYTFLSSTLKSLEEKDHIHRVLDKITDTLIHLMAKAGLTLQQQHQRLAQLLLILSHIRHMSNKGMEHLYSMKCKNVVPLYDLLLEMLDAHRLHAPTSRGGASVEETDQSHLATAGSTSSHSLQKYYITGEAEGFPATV
# Assay: Binding affinity to human ERalpha expressed in yeast relative to estradiol
# How it was run: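 Yeast (Saccharomyces cerevisiae) estrogen screen expressing human ERα with estrogen-responsive sequences driving lac-Z. Compound aliquots dried into wells before assay. β-Galactosidase activity read as chlorophenol red β-D-galactopyranoside hydrolysis, absorbance 540 nm.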
row,SMILES,Activity
1,COc1cc(CC(=O)O[C@H]2CC(C)=CC[C@@]3(C)CC[C@@](O)(C(C)C)[C@H]23)ccc1O,inactive
2,CC1=CC[C@@]2(C)CC[C@@](O)(C(C)C)[C@@H]2[C@@H](OC(=O)Cc2ccc(O)cc2)C1,< 0.0001%
3,COc1ccc(C(=O)O[C@H]2CC(C)=CC[C@@]3(C)CC[C@@](O)(C(C)C)[C@H]23)cc1,< 0.0001%
4,CC1=CC[C@@]2(C)CC[C@@](O)(C(C)C)[C@@H]2[C@@H](OC(=O)/C=C/c2ccc(O)c(O)c2)C1,inactive
5,CC1=CC[C@@]2(C)CC[C@@](O)(C(C)C)[C@@H]2[C@@H](OC(=O)CCc2ccc(O)c(O)c2)C1,inactive
6,COc1cc(C(=O)O[C@H]2CC(C)=CC[C@@]3(C)CC[C@@](O)(C(C)C)[C@H]23)ccc1O,inactive
7,CC1=CC[C@@]2(C)CC[C@@](O)(C(C)C)[C@@H]2[C@@H](OC(=O)CCc2ccc(O)cc2)C1,< 0.0001%
8,CC1=CC[C@@]2(C)CC[C@@](O)(C(C)C)[C@@H]2[C@@H](OC(=O)c2ccccc2)C1,inactive
9,CC1=CC[C@@]2(C)CC[C@@](O)(C(C)C)[C@@H]2[C@@H](OC(=O)c2ccc(O)c(O)c2)C1,< 0.1%
10,COc1cc(/C=C/C(=O)O[C@H]2CC(C)=CC[C@@]3(C)CC[C@@](O)(C(C)C)[C@H]23)cc(OC)c1O,inactive
11,CC1=CC[C@@]2(C)CC[C@@](O)(C(C)C)[C@@H]2[C@@H](OC(=O)/C=C/c2ccc(O)cc2)C1,< 0.0001%
12,CC(=O)Oc1ccc(C(=O)O[C@H]2CC(C)=CC[C@@]3(C)CC[C@@](O)(C(C)C)[C@H]23)cc1,0.2%
13,COc1cc(C(=O)O[C@H]2CC(C)=CC[C@@]3(C)CC[C@@](O)(C(C)C)[C@H]23)cc(OC)c1OC,inactive
14,COc1cc(/C=C/C(=O)O[C@H]2CC(C)=CC[C@@]3(C)CC[C@@](O)(C(C)C)[C@H]23)ccc1O,inactive

# Target: T1, Estrogen receptor (Homo sapiens)
# Assay: Displacement of [2,4,6,7-3H]estradiol from human recombinant ERalpha receptor
# How it was run: as §1
row,SMILES,Activity
1,CC(=O)Oc1ccc(C(=O)O[C@H]2CC(C)=CC[C@@]3(C)CC[C@@](O)(C(C)C)[C@H]23)cc1,< 1%
